# From ChEMBL document CHEMBL1122696, “Synthesis and antiviral/antitumor activities of certain pyrazolo[3,4-d]pyrimidine-4(5H)-selone nucleosides and related compounds” (J Med Chem, 1984)
# Active and inactive are the calls of the source. No cut-off for these calls is given here.
# Legend:
# [1] = Toxic level of the compound; None; type: ADME
# Human alphaherpesvirus 2 = experiment: In vitro antiviral activity against Herpes simplex type 2 virus; type: functional; conditions: read-out: ED50 (the source's name)
# L1210 [2] = experiment: In vitro antitumor activity against L1210 leukemia cells; b = Inactive at 10e-4 M; type: functional, cell-based; conditions: Mus musculus
# Summary of the method: (§1)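 L1210 and P388 cells kept in RPMI-1640 with 10% heat-inactivated fetal calf serum. Seeded in tubes at 5×10^4 cells/mL and grown 48 h at 37 °C with compound at 4-5 log doses. Growth counted by Coulter counter and expressed as % of untreated control tubes. ID50 is the dose giving 50% growth inhibition.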
# Measles morbillivirus = experiment: In vitro antiviral activity against measles virus; type: functional; conditions: read-out: ED50 (the source's name)
# P388 [3] = experiment: In vitro antitumor activity against P388 leukemia cells; b = Inactive at 10e-4 M; type: functional, cell-based; conditions: Mus musculus; summary of the method: as §1
# Human respirovirus 3 = experiment: In vitro antiviral activity against parainfluenza type (para 3) virus; type: functional; conditions: read-out: ED50 (the source's name)
# Vaccinia virus = experiment: In vitro antiviral activity against Vaccinia virus; type: functional; conditions: Orthopoxvirus vaccinia; read-out: ED50 (the source's name)
# [4] = Toxic level of the compound; type: ADME
# Summary of the method: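 HeLa and Vero cells grown overnight to near confluency, then exposed to compound at 100 or 1000 μg/mL for 24-72 h in quadruplicate wells. Cells trypsinized, serially diluted and replated, then grown 3-5 days drug-free. Crystal violet-stained colonies counted. Survival expressed as relative plating efficiency versus untreated controls.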
# L1210 [5] = experiment: In vitro antitumor activity against L1210 leukemia cells; type: functional; conditions: Mus musculus, read-out: ID50 (the source's name)
# Summary of the method: (§2)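 L1210 or P388 cells kept in RPMI-1640 with 10% heat-inactivated fetal calf serum, seeded at 5×10^4 cells/mL in tubes. Grown with compound at 4-5 log doses for 48 h at 37 °C. Growth read by Coulter cell count as % of untreated control tubes. ID50 = dose giving 50% growth inhibition.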
# P388 [6] = experiment: In vitro antitumor activity against P388 leukemia cells; type: functional; conditions: Mus musculus, read-out: ID50 (the source's name); summary of the method: as §2
SMILES,Toxic level [1],EC50 (Human alphaherpesvirus 2),ID50 (L1210 [2]),EC50 (Measles morbillivirus),ID50 (P388 [3]),EC50 (Human respirovirus 3),EC50 (Vaccinia virus),Toxic level [4],IC50 (L1210 [5]),IC50 (P388 [6])
Cc1nc(N)c2cnn(C3O[C@H](CO)[C@@H](O)[C@H]3O)c2n1 (stereo partly drawn),Not Active,35 µM,Inactive at 10^-4M,12 µM,Inactive at 10^-4M,> 5000 µM,5000 µM,,,
Cc1nc(S)c2cnn(C3O[C@H](CO)[C@@H](O)[C@H]3O)c2n1 (stereo partly drawn),,320 µM,Inactive at 10^-4M,0.0014 µM,Inactive at 10^-4M,> 5000 µM,1200 µM,5000 µM,,
OC[C@H]1OC(n2ncc3c(S)ncnc32)[C@H](O)[C@@H]1O (stereo partly drawn),Not Active,160 µM,Inactive at 10^-4M,12 µM,Inactive at 10^-4M,> 5000 µM,,,,
Cc1nc2c(cnn2C2O[C@H](CO)[C@@H](O)[C@H]2O)c(=O)[nH]1 (stereo partly drawn),,50 µM,Inactive at 10^-4M,12 µM,Inactive at 10^-4M,> 5000 µM,1600 µM,5000 µM,,
OC[C@H]1OC(n2ncc3c([SeH])ncnc32)[C@H](O)[C@@H]1O (stereo partly drawn),,5 µM,,1.2 µM,,> 5000 µM,9.6 µM,160 µM,2.5 µM,2.7 µM
OC[C@H]1OC(n2nc(Br)c3c([SeH])ncnc32)[C@H](O)[C@@H]1O (stereo partly drawn),,9 µM,,1.3 µM,,> 5000 µM,5 µM,50 µM,2.7 µM,2.3 µM
Cc1nc([SeH])c2cnn(C3O[C@H](CO)[C@@H](O)[C@H]3O)c2n1 (stereo partly drawn),,5 µM,,1.3 µM,,13 µM,16 µM,500 µM,3.1 µM,3.1 µM
